Data on two molecules can be found in ChEMBL document CHEMBL4396885, “Thioether-based 2-aminobenzamide derivatives: Novel HDAC inhibitors with potent in vitro and in vivo antitumor activity” (Eur J Med Chem, 2019).

Assay [1] relates to SMMC-7721. In words: Antiproliferative activity against human SMMC7721 cells assessed as growth inhibition at 2 uM after 72 hrs by CCK-8 assay relative to control. To be noted: SMMC-7721, 72 h, read-out: GI. The class given is functional. A general note: Tetrazolium assays rely on reduction of a dye to a coloured formazan, in cell work by metabolically active cells.
For a further assay, the target named is Histone deacetylase. As to the kind of experiment: Inhibition of HDAC in human HeLa cell nuclear extract assessed as decrease in deacetylation of FLUOR DE LYS Green substrate preincubated for 10 mins followed by substrate addition and measured after 30 mins by fluorescence based assay. The format is cell-free.
The subject of assay [2] is HeLa. In words: Antiproliferative activity against human HeLa cells assessed as growth inhibition at 8 uM after 72 hrs by CCK-8 assay relative to control. The class given is functional. The note with it: read-out: GI.
Another assay has as its target Histone deacetylase 1 (Homo sapiens, UniProt Q13547). In words: Inhibition of recombinant human His tagged HDAC1 expressed in baculovirus infected insect cells assessed as decrease in deacetylation of FLUOR DE LYS Green substrate preincubated for 10 mins followed by substrate addition and measured after 30 mins by fluorescence based assay.
For assay [3], the system named is HeLa. In words: Antiproliferative activity against human HeLa cells assessed as growth inhibition at 2 uM after 72 hrs by CCK-8 assay relative to control. The class given is functional. To be noted: read-out: GI.
Assay [4] concerns A549. In words: Induction of apoptosis in human A549 cells assessed as early apoptotic cells at 2 uM after 48 hrs by Annexin V-FITC/propidium iodide staining based flow cytometry (reference value: 1.19%). The format is functional. A digest of the protocol:
(§1)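 A549 seeded 4×10⁶ cells/well, dosed after 12 h with compound at various concentrations, harvested after 48 h. Resuspended in annexin-binding buffer, stained with Annexin V-FITC and propidium iodide for 15 min in the dark, analysed by flow cytometry; means of three separate experiments.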

Assay [5] addresses T1, Protein deacetylase HDAC6 (Homo sapiens, UniProt Q9UBN7).
T1 sequence (Q9UBN7 whole entry): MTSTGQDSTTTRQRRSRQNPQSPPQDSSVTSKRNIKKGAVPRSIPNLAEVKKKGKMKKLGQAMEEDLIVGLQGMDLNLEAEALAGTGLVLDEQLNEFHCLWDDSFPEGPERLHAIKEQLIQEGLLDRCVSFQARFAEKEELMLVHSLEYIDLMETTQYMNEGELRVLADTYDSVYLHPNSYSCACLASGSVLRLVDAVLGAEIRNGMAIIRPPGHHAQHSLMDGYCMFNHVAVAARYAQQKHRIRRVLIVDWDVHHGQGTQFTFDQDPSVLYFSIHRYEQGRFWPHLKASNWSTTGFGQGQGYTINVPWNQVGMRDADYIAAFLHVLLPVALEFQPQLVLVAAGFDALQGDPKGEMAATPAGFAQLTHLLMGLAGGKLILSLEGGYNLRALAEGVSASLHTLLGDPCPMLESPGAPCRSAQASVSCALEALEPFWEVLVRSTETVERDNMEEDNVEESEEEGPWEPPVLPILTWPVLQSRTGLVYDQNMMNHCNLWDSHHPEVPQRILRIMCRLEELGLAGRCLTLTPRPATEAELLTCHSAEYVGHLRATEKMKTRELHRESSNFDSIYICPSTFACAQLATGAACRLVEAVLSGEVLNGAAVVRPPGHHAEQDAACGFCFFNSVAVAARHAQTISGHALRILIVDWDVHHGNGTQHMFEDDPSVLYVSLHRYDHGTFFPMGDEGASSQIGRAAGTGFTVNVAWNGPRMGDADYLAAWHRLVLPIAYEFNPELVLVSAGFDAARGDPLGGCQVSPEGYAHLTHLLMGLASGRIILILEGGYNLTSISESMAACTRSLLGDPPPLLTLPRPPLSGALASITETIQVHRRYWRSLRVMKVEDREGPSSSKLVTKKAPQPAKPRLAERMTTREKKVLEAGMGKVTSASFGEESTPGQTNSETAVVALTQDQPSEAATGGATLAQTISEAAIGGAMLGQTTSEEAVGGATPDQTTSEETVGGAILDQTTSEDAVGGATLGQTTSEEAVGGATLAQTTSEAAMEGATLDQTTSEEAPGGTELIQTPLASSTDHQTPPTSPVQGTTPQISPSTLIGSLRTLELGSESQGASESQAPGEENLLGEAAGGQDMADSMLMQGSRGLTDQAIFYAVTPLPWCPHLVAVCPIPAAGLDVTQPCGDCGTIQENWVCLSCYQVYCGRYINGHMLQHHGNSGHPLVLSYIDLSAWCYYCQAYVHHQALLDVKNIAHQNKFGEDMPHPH
As to the kind of experiment: Inhibition of recombinant human His tagged HDAC6 expressed in baculovirus infected insect cells assessed as decrease in deacetylation of FLUOR DE LYS SIRT1 substrate by measuring decrease in fluorescence preincubated for 10 mins followed by substrate addition and measured after 30 mins by fluorescence based assay.

Assay [6] concerns HeLa. As to the kind of experiment: Antiproliferative activity against human HeLa cells assessed as decrease in cell viability after 72 hrs by CCK-8 assay. The class given is functional, cell-based. In short, it runs like this:
(§2)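 Cells grown to 70–85% confluence (A375, A549, HCT116 in RPMI1640; HeLa, SMMC7721 in DMEM; 10% FBS, 37 °C, 5% CO2), seeded 4000/well, dosed after 12 h across a concentration range, incubated 72 h, then CCK-8 for 1 h; absorbance at 450 nm. IC50 as mean ± SD of three separate experiments.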

Assay [7] deals with A549. In words: Induction of apoptosis in human A549 cells assessed as necrotic cells at 2 uM after 48 hrs by Annexin V-FITC/propidium iodide staining based flow cytometry (reference value: 0.135%). The class given is functional. A digest of the protocol: as §1
(In general: In flow cytometry, cells or beads pass a laser one at a time.)

For assay [8], the target named is Histone deacetylase 3/NCoR1 (Homo sapiens, UniProt O15379). As to the kind of experiment: Inhibition of recombinant human HDAC3/NCOR1 assessed as decrease in deacetylation of FLUOR DE LYS SIRT1 substrate preincubated for 10 mins followed by substrate addition and measured after 30 mins by fluorescence based assay. The format is protein-complex assay.
Assay [9] deals with SMMC-7721. In words: Antiproliferative activity against human SMMC7721 cells assessed as growth inhibition at 8 uM after 72 hrs by CCK-8 assay relative to control. The format is functional. The note with it: SMMC-7721, 72 h, read-out: GI.
Assay [10] concerns A549. As to the kind of experiment: Induction of apoptosis in human A549 cells assessed as viable cells at 1 uM after 48 hrs by Annexin V-FITC/propidium iodide staining based flow cytometry (reference value: 98%). The class given is functional. To be noted: A549, 48 h, read-out: Activity. A digest of the protocol:
as §1

Assay [11] has as its system A549. In words: Cell cycle arrest in human A549 cells assessed as accumulation of cells at G0/G1 phase at 2 uM after 48 hrs by propidium iodide staining-based flow cytometry (reference value: 73.35%). The format is functional.
The test system of assay [12] is A549. As to the kind of experiment: Cell cycle arrest in human A549 cells assessed as accumulation of cells at G0/G1 phase at 1 uM after 48 hrs by propidium iodide staining-based flow cytometry (reference value: 73.35%). The format is functional.
Assay [13] relates to A549. As to the kind of experiment: Antiproliferative activity against human A549 cells assessed as decrease in cell viability after 72 hrs by CCK-8 assay. The class given is functional, cell-based. The note with it: A549, 72 h. A digest of the protocol:
as §2

A further assay has as its system HCT-116. As to the kind of experiment: Antiproliferative activity against human HCT116 cells assessed as decrease in cell viability after 72 hrs by CCK-8 assay. The format is functional, cell-based. The note with it: HCT-116, 72 h. In short, it runs like this: as §2
Assay [14] has as its system A549. As to the kind of experiment: Induction of apoptosis in human A549 cells assessed as early apoptotic cells at 1 uM after 48 hrs by Annexin V-FITC/propidium iodide staining based flow cytometry (reference value: 1.19%). The format is functional. In short, it runs like this: as §1
A further assay concerns A-375. In words: Antiproliferative activity against human A375 cells assessed as growth inhibition at 2 uM after 72 hrs by CCK-8 assay relative to control. The format is functional. To be noted: A-375, 72 h, read-out: GI.

Histone deacetylase 1, sequence (Q13547 whole entry): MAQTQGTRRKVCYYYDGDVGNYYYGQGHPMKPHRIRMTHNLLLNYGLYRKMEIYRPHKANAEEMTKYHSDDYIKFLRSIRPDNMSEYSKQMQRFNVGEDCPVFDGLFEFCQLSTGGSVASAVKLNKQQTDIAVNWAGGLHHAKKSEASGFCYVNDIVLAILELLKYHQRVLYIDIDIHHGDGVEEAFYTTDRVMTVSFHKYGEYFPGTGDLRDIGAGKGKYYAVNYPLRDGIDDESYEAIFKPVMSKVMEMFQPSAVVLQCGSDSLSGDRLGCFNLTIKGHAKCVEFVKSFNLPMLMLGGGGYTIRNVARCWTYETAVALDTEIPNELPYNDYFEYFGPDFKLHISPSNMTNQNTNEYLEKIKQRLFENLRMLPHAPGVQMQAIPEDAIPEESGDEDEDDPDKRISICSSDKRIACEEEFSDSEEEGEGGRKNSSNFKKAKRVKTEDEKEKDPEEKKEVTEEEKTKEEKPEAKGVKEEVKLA
Histone deacetylase 3/NCoR1, sequence (O15379 whole entry): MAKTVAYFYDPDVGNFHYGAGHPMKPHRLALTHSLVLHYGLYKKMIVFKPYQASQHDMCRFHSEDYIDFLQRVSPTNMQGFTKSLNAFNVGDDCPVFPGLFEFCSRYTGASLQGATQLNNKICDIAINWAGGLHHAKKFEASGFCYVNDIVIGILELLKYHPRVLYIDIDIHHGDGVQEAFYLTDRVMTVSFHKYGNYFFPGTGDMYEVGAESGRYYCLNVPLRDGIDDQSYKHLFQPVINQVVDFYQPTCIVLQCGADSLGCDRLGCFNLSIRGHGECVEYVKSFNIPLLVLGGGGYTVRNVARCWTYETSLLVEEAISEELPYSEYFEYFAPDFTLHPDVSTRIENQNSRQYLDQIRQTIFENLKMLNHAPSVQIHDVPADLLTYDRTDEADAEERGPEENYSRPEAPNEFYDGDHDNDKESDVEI
Histone deacetylase 3/NCoR1, sequence (O75376 whole entry, further chain): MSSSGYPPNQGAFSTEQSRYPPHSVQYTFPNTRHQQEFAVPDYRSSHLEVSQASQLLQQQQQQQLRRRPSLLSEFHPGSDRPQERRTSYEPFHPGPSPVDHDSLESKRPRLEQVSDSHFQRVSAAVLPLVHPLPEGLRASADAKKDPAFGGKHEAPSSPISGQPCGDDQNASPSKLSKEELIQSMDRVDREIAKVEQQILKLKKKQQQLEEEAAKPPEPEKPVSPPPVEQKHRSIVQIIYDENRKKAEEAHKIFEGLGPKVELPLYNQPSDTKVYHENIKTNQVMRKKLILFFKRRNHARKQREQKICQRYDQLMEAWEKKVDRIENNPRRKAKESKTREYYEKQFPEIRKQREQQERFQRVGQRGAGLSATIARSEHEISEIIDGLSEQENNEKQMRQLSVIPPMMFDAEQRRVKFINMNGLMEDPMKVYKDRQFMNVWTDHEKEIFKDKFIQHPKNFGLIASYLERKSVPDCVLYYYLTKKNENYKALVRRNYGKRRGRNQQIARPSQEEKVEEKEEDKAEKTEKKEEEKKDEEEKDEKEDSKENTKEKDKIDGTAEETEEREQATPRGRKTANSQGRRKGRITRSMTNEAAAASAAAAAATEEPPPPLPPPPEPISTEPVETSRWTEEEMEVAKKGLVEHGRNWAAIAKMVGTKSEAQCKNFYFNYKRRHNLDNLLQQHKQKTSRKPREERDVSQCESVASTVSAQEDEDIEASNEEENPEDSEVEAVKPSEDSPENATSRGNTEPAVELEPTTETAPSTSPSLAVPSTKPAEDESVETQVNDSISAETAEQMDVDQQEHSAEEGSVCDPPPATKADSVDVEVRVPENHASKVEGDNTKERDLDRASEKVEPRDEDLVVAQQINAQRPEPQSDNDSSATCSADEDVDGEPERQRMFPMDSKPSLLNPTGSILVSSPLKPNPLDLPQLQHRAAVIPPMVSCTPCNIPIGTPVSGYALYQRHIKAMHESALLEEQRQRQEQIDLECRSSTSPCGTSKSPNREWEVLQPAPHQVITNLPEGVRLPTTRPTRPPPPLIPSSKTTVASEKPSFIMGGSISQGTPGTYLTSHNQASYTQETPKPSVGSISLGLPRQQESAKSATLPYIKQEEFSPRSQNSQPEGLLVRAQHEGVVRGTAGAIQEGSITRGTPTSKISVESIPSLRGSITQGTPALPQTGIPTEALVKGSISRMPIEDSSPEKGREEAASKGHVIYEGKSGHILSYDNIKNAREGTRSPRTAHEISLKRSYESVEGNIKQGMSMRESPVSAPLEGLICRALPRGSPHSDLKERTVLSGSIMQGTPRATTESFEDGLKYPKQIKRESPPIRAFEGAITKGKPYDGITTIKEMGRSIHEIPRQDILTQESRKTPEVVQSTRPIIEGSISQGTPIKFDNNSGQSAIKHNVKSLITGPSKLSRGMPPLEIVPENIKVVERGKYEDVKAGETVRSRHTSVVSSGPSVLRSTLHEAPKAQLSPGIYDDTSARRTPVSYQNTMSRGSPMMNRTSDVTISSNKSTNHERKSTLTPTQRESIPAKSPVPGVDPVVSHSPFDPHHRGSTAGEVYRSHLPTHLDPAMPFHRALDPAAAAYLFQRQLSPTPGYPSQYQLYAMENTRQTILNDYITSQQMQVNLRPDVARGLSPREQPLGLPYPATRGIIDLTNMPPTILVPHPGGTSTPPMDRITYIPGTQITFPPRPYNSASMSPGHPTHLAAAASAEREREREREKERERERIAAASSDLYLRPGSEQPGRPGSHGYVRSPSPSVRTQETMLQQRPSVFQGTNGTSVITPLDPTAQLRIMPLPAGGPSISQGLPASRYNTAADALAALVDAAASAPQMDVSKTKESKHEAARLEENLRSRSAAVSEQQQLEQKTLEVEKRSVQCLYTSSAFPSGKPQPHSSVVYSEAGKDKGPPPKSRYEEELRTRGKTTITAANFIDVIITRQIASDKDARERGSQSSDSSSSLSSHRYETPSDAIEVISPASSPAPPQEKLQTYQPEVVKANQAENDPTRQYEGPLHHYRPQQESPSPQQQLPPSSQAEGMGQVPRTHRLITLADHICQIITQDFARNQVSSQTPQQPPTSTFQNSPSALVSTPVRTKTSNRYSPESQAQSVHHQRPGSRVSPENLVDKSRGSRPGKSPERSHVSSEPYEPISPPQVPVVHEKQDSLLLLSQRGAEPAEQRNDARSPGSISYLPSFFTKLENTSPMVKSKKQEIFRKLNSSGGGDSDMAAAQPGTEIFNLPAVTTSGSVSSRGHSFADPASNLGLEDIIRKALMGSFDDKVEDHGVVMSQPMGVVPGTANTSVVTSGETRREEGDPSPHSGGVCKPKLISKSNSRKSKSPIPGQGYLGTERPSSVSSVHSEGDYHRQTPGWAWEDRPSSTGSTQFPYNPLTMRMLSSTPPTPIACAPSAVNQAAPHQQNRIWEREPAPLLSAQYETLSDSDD

As a reminder, the IC50 is the concentration that gives 50% inhibition. With `CCc1ccc(SCc2ccc(C(=O)Nc3ccccc3N)cc2)cc1`, the inhibition of growth at 2 µM in the assay with SMMC-7721 [1] came to 25.7%; in the assay with HeLa [3] it was 30.8%; with A-375, 19.6%. In addition, the IC50 at Histone deacetylase is greater than 32000 nM; at Histone deacetylase 1, 71 nM; in assay [5], greater than 32000 nM; with HeLa [6], 3800 nM; in assay [8], 215 nM; in the assay on A549 [13], 3040 nM. The IC50 in the assay with HCT-116 stood at 1740 nM. Also, the inhibition of growth at 8 µM in the assay on HeLa [2] was determined as 71%; in the assay with SMMC-7721 [9], 82.9%. Also, the Activity with A549 [4] stood at 6.55%; in the assay on A549 [7], 13.2%; in the assay with A549 [11] it was 24%; with A549 [12], 30.39%; in the assay on A549 [14] it was 6.52%. Besides, the viability at 1 µM with A549 [10] turned out to be 70.4%.
`COc1ccc(SCc2ccc(C(=O)Nc3ccccc3N)cc2)cc1`: the results for the inhibition of growth at 2 µM in the assay with SMMC-7721 [1], in the assay with HeLa [3] and in the assay on A-375 were 33.1%, 35% and 10.2%, respectively. Also, the IC50 on Histone deacetylase was greater than 32000 nM; on Histone deacetylase 1 it was 16 nM; in [5] it was greater than 32000 nM; in the assay on HeLa [6], 2390 nM; in assay [8] it was 136 nM; in the assay with A549 [13], 2570 nM. Further, the IC50 with HCT-116 turned out to be 1640 nM. Besides, the inhibition of growth at 8 µM with HeLa [2] came out at 79.7%; in the assay with SMMC-7721 [9] it was 80.1%. For the same molecule, the Activity in the assay with A549 [4] worked out at 5.65%; in the assay on A549 [7], 20.3%; in the assay with A549 [11], 39.3%; in the assay on A549 [12] it was 41.07%; in the assay with A549 [14] it was 19.8%. The viability at 1 µM in the assay on A549 [10] turned out to be 67.9%.
